# Source: paper PMC5450914 (Bioorganic & medicinal chemistry, 2017)
# Key:
# Recombinant GGDPS = target: T1, Recombinant GGDPS (Homo sapiens, UniProt O95749); experiment: GGDPS enzyme assay; assay type: biochemical
# T1 sequence (O95749 1-300): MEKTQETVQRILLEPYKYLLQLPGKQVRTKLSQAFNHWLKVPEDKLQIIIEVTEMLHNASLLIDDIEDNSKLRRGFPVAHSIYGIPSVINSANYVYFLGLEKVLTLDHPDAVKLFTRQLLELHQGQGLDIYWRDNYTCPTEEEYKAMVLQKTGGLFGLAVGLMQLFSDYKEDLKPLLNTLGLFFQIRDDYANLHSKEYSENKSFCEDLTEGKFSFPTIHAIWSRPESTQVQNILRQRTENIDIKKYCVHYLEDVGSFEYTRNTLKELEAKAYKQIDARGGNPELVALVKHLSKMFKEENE
# RPMI-8226 cells = experiment: Disruption of protein geranylgeranylation in myeloma cells; assay type: cell-based; conditions: 48 hours
# Procedure, shortened: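 RPMI-8226 myeloma cells exposed 48 h to varying test compound concentrations, with lovastatin 10 μM as comparator. Rap1a: RIPA whole-cell lysate, antibody recognising only unmodified protein, β-tubulin loading control. Rab6: Triton X-114 detergent (membrane) fraction, calnexin loading control, densitometry normalised to calnexin and to untreated cells. Equal BCA-quantified protein resolved by SDS-PAGE, transferred to PVDF, detected with HRP secondary and ECL.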
Structure (SMILES),potency relative to geranyl 1 (GGDPS inhibitory activity) (Recombinant GGDPS; compared with previously reported compound 1),fold less potent than homogeranyl 4 (GGDPS inhibitory activity) (Recombinant GGDPS; compared with previously reported compound 4) [fold],lowest concentration at which disruption of protein geranylgeranylation was seen (RPMI-8226 cells) [µM]
"CC(C)=CCC/C(C)=C/CCCn1cc(CC(P(=O)([O-])[O-])P(=O)([O-])[O-])nn1.[Na+].[Na+].[Na+].[Na+] [17b, Sodium (4E)–(2–(1–(5,9–dimethyldeca–4,8–dienyl)–1H–1,2,3–triazol–4–yl)ethane–1,1–diyl)bis(phosphonate)]",six-fold more potent,15,–
"CC(C)=CCC/C(C)=C\CCCn1cc(CC(P(=O)([O-])[O-])P(=O)([O-])[O-])nn1.[Na+].[Na+].[Na+].[Na+] [17c, Sodium (4Z)–(2–(1–(5,9–dimethyldeca–4,8–dienyl)–1H–1,2,3–triazol–4–yl)ethane–1,1–diyl)bis(phosphonate)]",–,–,0.5
